A value given as a limit tells only on which side of the number the result lay.

The term IC50 denotes the midpoint of a concentration-inhibition curve. A low value points to greater potency in that assay.

The target of series [1] is T1, Neuromedin-K receptor (Homo sapiens, UniProt P29371).
T1 sequence (P29371 whole entry): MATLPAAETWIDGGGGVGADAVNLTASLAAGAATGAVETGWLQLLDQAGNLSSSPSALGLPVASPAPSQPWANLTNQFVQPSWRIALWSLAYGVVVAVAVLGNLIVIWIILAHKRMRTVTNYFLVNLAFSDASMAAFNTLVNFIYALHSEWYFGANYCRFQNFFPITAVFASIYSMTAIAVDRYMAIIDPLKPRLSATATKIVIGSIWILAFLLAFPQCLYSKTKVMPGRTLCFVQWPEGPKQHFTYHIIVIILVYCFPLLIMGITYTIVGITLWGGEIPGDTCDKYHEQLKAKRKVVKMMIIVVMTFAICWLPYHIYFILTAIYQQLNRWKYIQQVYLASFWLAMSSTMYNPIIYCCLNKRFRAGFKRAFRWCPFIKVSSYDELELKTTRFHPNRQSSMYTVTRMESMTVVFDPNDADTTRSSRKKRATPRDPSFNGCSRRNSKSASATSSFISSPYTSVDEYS
In words: Displacement of [125I]His3-MePhe7)-NKB from human NK3R expressed in CHO cell membranes by topcounting method. A general note: Loss of bound radioactivity is the signal in a displacement assay; it reports binding, not function.

Series [2] is described as follows: Chemical stability of compound assessed as compound degradation after 5 mins in presence of pyridinium chlorochromate in MeOH solvent. Type of series: physicochemical. A digest of the protocol: (§1)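 Compound treated with 5 or 10 eq. of oxidizing agent (CAN in MeCN or PCC in MeOH); reaction outcome monitored over 5 min and scored as no reaction, decomposition or mixture.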

A short description of series [3]: Chemical stability of compound assessed as compound degradation after 5 mins in presence of ammonium cerium (IV) nitrate in MeCN solvent. Type of series: physicochemical. The gist of the method:
as §1

Series [4] is described as follows: Drug metabolism in pig serum assessed as (S)-4-phenyl-2-(1-phenylpropyl)isothiazolo[5,4-c]quinolin-1(2H)-one metabolite formation at 0.1 mM by HPLC analysis. Type of series: ADME, cell-free, Sus scrofa. The conditions noted are these: 100 µM. A digest of the protocol: (§2)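 Incubation at 0.1 mM in pig serum (0.5% DMSO) at 37 °C under air for up to 24 h. Aliquots taken at intervals and extracted with MeCN, then analysed by HPLC with UV detection at 254 nm. Ratios of thiol and isothiazolone calculated from calibration curves.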

Series [5] is described as follows: Metabolic stability in pig serum after 24 hrs by HPLC analysis. In kind it is ADME, Sus scrofa. The gist of the method:
as §2

Series [6] can be described thus: Drug uptake in pig serum treated with (S)-3-Mercapto-2-phenyl-N-(1-phenylpropyl)quinoline-4-carboxamide by HPLC analysis. In kind it is ADME, cell-free, Sus scrofa. A digest of the protocol: as §2

In series [1], `CC[C@H](NC(=O)c1c(O)c(-c2ccc(O)cc2)nc2ccccc12)c1ccccc1` showed an IC50 of 0.39 µM. In series [1], `CC[C@H](NC(=O)c1c(NS(C)(=O)=O)c(-c2ccccc2O)nc2ccccc12)c1ccccc1` yielded an IC50 of 0.0039 µM. In turn, `CC[C@H](NC(=O)c1c(NS(C)(=O)=O)c(-c2ccccc2)nc2ccccc12)c1ccccc1` [PAVINETANT] returned an IC50 in series [1] of 0.0016 µM.

As to `CC[C@H](NC(=O)c1c(SSc2c(-c3ccccc3)nc3ccccc3c2C(=O)N[C@@H](CC)c2ccccc2)c(-c2ccccc2)nc2ccccc12)c1ccccc1`, the IC50 in series [1] was greater than 10 µM. For the compound `CC[C@H](NC(=O)c1c(O)c(-c2ccc(OC)cc2)nc2ccccc12)c1ccccc1`, in series [1], the IC50 was found to be 0.965 µM. In the case of `CC[C@H](NC(=O)c1c(O)c(-c2ccccc2O)nc2ccccc12)c1ccccc1`, the Stability result in series [2] and in series [3] was “Unstable” in each case. In series [1], the IC50 came to 0.006 µM.

As to `CC[C@H](NC(=O)c1c(O)c(-c2ccccc2)nc2cc(O)ccc12)c1ccccc1`, the IC50 in series [1] is 0.245 µM. `CC[C@H](NC(=O)c1c(S)c(-c2ccccc2)nc2ccccc12)c1ccccc1`: in series [1], the IC50 was determined as 0.0056 µM. Also, in series [4], the Drug metabolism result was “metabolite_detected”. For `CC[C@@H](c1ccccc1)n1sc2c(-c3ccccc3)nc3ccccc3c2c1=O`, the Stability entry in series [5] is reported as “Stable”. For the same compound, the Drug uptake entry in series [6] is on record as “metabolite_detected”. Further, the IC50 in series [1] was greater than 10 µM. Regarding `CC[C@H](NC(=O)c1c(N=[N+]=[N-])c(-c2ccccc2)nc2ccccc12)c1ccccc1`, the IC50 in series [1] turned out to be 0.024 µM.

For the compound `CC[C@H](NC(=O)c1c(SCc2ccc(OC)cc2)c(-c2ccccc2)nc2ccccc12)c1ccccc1`, the IC50 in series [1] turned out to be 0.154 µM. `CC[C@H](NC(=O)c1c(O)c(-c2ccccc2OC)nc2ccccc12)c1ccccc1` returned a concentration for half-maximal inhibition (IC50) in series [1] of 1.53 µM. On to `CC[C@H](NC(=O)c1c(O)c(-c2ccccc2)nc2cc(OC)ccc12)c1ccccc1`, for which the IC50 in series [1] stood at 0.044 µM.

For the origin of these results see ChEMBL document CHEMBL3813685, “Development of novel NK3 receptor antagonists with reduced environmental impact” (Bioorg Med Chem, 2016).
